Calls of active or inactive are those of the source. The rule behind the calls is not given here.
Columns and labels:
Oocyte [1] = experiment: Induction of immature stage VI Xenopus oocyte maturation assessed as stimulation of progesterone-mediated maturation measured as germinal vesicle (nuclear) breakdown at 100 uM after overnight incubation; type: functional, cell-based
Method in brief: (§1)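 Oocytes (20 per well) pre-treated overnight with compound (100 μM final, DMSO) or DMSO vehicle, then stimulated with 2 μg/ml progesterone. GVBD (animal-pole white spot) scored at the time 50% of DMSO controls reach GVBD. Rate relative to control: 1.0 means no difference, above 1.0 acceleration, below 1.0 delay, 0.0 no maturation. Differences over 20% followed up.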

Oocyte [2] = experiment: Inhibition of immature stage VI Xenopus oocyte maturation assessed as inhibition of progesterone-mediated maturation measured as germinal vesicle (nuclear) breakdown at 100 uM after overnight incubation; type: functional, cell-based; method in brief: as §1

| Compound | Activity (Oocyte [1]) | inhibition (Oocyte [2]) |
| --- | --- | --- |
| C[C@@]12CC/C=C(/CO)CC[C@@H]3/C(=C\c4cccc(C(F)(F)F)c4)C(=O)O[C@@H]3[C@@H]1O2 | Active |  |
| C[C@@]12CC/C=C(/CO)CC[C@@H]3/C(=C\c4ccc(N)cc4)C(=O)O[C@@H]3[C@@H]1O2 | Active |  |
| C[C@@]12CC/C=C(/CO)CC[C@@H]3/C(=C\c4ncc[nH]4)C(=O)O[C@@H]3[C@@H]1O2 | Active |  |
| C[C@@]12CC/C=C(/CO)CC[C@@H]3/C(=C\c4ccsc4)C(=O)O[C@@H]3[C@@H]1O2 |  | Active |

— ChEMBL document CHEMBL3352597, “Heck products of parthenolide and melampomagnolide-B as anticancer modulators that modify cell cycle progression” (Eur J Med Chem, 2014)
